The text below walks through data of ChEMBL document CHEMBL1146626, “The stability of pseudopeptides bearing sulfoximines as chiral backbone modifying element towards proteinase K” (Bioorg Med Chem Lett, 2003).

Data set [1] is described as follows: Rate constant for the compound at a substrate concentration of 304 uM was determined. In kind it is ADME. In short, it runs like this: (§1)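 Substrate incubated at 37 °C with Proteinase K in 30 mM Tris–HCl, 1 mM CaCl2, pH 8.0. Aliquots were taken at several times, snap-frozen in liquid nitrogen and held at -20 °C. Thawed samples went straight onto C-18 RP-HPLC, eluted with water then a gradient to 70% CH3CN. Substrate and cleavage products were tracked by UV at 210 nm against retention times.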

Data set [2] is described as follows: Relativity constant at a substrate concentration of 304 uM. In kind it is ADME. The method in brief:
as §1

The nature of data set [3]: Half-life period at a substrate concentration of 304 uM was determined. In kind it is ADME. In short, it runs like this:
as §1

Data set [4] has as its system Proteinase K (Tritirachium album). Put plainly: Amount of proteinase K required to release folin positive amino acids at a substrate concentration of 304 uM.
Data set [5] is described as follows: Relativity constant at a substrate concentration of 304 uM.
The nature of data set [6]: Rate constant for the compound at a substrate concentration of 262 uM was determined; No cleavage. The data set is classed as ADME. In short, it runs like this: as §1
The nature of data set [7]: Rate constant for the compound at a substrate concentration of 218 uM was determined. The data set is classed as ADME. In short, it runs like this:
as §1

Data set [8] is described as follows: Relativity constant at a substrate concentration of 218 uM. The data set is classed as ADME. The method in brief:
as §1

Data set [9] is described as follows: Half-life period at a substrate concentration of 218 uM was determined. The data set is classed as ADME. The method in brief:
as §1

Residues, ends and D or L forms follow the SMILES beside them.

In data set [1], `N[C@H](Cc1ccccc1)C(=O)N=[S+]([O-])(CC(=O)N[C@H](Cc1ccccc1)C(=O)O)c1ccccc1` (some centres undefined) returned a K obs of 2.72 h⁻¹. In data set [2], this compound gave a Krel of 0.73. For the same compound, the half-life at 304 µM in data set [3] worked out at 15.3 min. For the same compound, the Activity in data set [4] turned out to be 30 mAU ml-1.
Turning to `N[C@@H](Cc1ccccc1)C(=O)N=[S+]([O-])(CC(=O)N[C@@H](Cc1ccccc1)C(=O)O)c1ccccc1` (some centres undefined), in data set [1], the K obs amounted to 3.75 h⁻¹. The same compound displayed a half-life at 304 µM in [3] of 11.1 min. The compound further came in with a Krel in data set [5] of 1. Also, the Activity in data set [4] came out at 3 mAU ml-1.
For `N=[S+]([O-])(CC(=O)N[C@@H](Cc1ccccc1)C(=O)O)c1ccccc1` (some centres undefined), the K obs result in [6] is listed as “No cleavage”. In addition, the Activity in data set [4] amounted to 300 mAU ml-1.
With `N[C@@H](Cc1ccccc1)C(=O)N[C@@H](Cc1ccccc1)C(=O)N[C@@H](Cc1ccccc1)C(=O)O` (H-Phe-Phe-Phe-OH), in data set [7], the K obs stood at 1.11 h⁻¹. In data set [8], this compound showed a Krel of 0.59. Moreover, the half-life at 218 µM in data set [9] amounted to 37.5 min. In [4], this compound showed an Activity of 1.5 mAU ml-1.

The term half-life denotes the time in which the quantity being followed falls by half. Read a low half-life as fast loss.
